Results reported in PubChem BioAssay AID602221 (Southern Research Specialized Biocontainment Screening …, 2012).
Calls of active or inactive are those of the source.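 Rule for the calls: active = inhibition of 30% or more at any tested concentration; inactive = the rest.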

Target: Aspartyl aminopeptidase (Homo sapiens) (UniProt Q9ULA0)
Assay: inhibition of human DNPEP peptide cleavage – biochemical, QFRET fluorogenic substrate, set 2, counter-screen for PfM18AAP inhibitor project, dose response (AID 602221)
Details: recombinant hM18AAP, H-Glu-NHMec fluorogenic cleavage
Outline: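 Assay system: purified recombinant human M18 aspartyl aminopeptidase (hM18AAP) / Amount: hM18AAP at 5 µg/mL final / Buffer or medium: Tris pH 7.5 with CoCl2 and 2% DMSO / Also added: H-Glu-NHMec substrate, 0.1 mM / Incubation: 90 min reaction, room temperature / Detection: fluorescence, ex 370/em 460 nm / Benchmarks: no-enzyme background wells as reference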

SMILES | IC50
Oc1ccc(-c2csc(NC3CCCC3)n2)cc1O | 4.78 µM
Oc1ccc(CCNc2c3ccccc3nc3ccccc23)cc1O | 0.95 µM
Oc1ccc(CCNc2ccnc3ccccc23)cc1O | 7.26 µM
CN1CCN(c2nc(-c3ccc(O)c(O)c3)cs2)CC1 | 3.7 µM
CCc1ccc(NC(=O)Cc2nc(-c3ccc(O)c(O)c3)cs2)cc1 | 6.04 µM
Oc1ccc(-c2csc(Nc3ncccn3)n2)cc1O | 2.25 µM
CN1CCN(CCCc2ccc(O)c(O)c2)CC1 | 6.49 µM
CN1CCN(CCc2ccc(O)c(O)c2)CC1 | 29.3 µM

Same assay, conditions: recombinant hM18AAP, H-Glu-NHMec fluorogenic cleavage; at 100 µM (top of the series)

SMILES | inhibition
COc1ccc(CCNC(c2ccccc2)c2ccccc2)cc1OC | inactive
COc1ccc(CCCN2CCN(C)CC2)cc1OC | inactive
